# Laboratory results from ChEMBL document CHEMBL5252538, “β-Lactam analogues of combretastatin A-4 prevent metabolic inactivation by glucuronidation in chemoresistant HT-29 colon cancer cells” (Eur J Med Chem, 2017).
# Activity calls are given as the source filed them. No cut-off for these calls is given here.
# Assays:
# [1] = tested on: Panel NCI-60 (60 carcinoma cell lines); assay: Antiproliferative activity against human panel NCI-60 (60 carcinoma cell lines) assessed as inhibition of cell growth at 10 uM incubated for 72 hrs by SRB assay; assay type: functional, cell-based
# [2] = Stability in phosphate buffer at pH 4 assessed as half life at 30 ug/ml measured for 24 hrs by analytical HPLC analysis; assay type: physicochemical; settings: dose 30 µg/ml
# HT-29 [3] = assay: Induction of apoptosis in human HT-29 cells assessed as upregulation of Bax protein expression at 0.1 to 1 uM incubated for 48 hrs by Western blot analysis; assay type: functional, cell-based; settings: dose 0.1-1 µM
# Method in brief: (§1)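 HT-29 seeded at 1 × 10⁵ cells per T25 flask; left untreated, given vehicle (0.1% EtOH v/v) or compound at 0.1 or 1 µM for 48 h. Whole-cell lysates in RIPA with protease/phosphatase inhibitors, equal protein (BCA) on 12% SDS-PAGE, PVDF; probed for Mcl-1, PARP, Bax (1:1000), HRP secondary, ECL detection, GAPDH loading control; three independent occasions.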
# HL-60 [4] = assay: Antiproliferative activity against […] human HL-60 cells assessed as inhibition of cell growth incubated for 72 hrs by alamar blue assay; assay type: functional, cell-based; settings: HL-60, 72 h
# Method in brief: (§2)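 Cells seeded 24 h before treatment (HL-60 4 × 10⁴, MCF-7 5 × 10³ per well), then given medium, vehicle (1% ethanol v/v) or serial dilutions (eight concentrations) for 72 h. Alamar Blue (10% v/v) added for 3–5 h at 37 °C in the dark, fluorescence read at ex 530/em 590 nm. Viability expressed relative to vehicle (100%), IC50 from dose–response curves; three experiments in triplicate.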
# HL-60 [5] = assay: Antiproliferative activity against human HL-60 cells assessed as inhibition of cell growth incubated for 72 hrs by SRB assay; assay type: functional
# Tubulin (Homo sapiens) [6] = target: T1, Tubulin (Homo sapiens) (UniProt P68371+Q9H4B7+P0DPH7+P68366+Q13509+Q71U36+P04350+Q3ZCM7+P07437+P68363+Q9BQE3+Q6PEY2+Q13885+Q9BVA1+Q9BUF5); assay: Induction of microtubule disruption in human MCF7 cells assessed as depolymerization of microtubules at 0.5 uM incubated for 16 hrs by immunofluorescence based confocal microscopic analysis; assay type: cell-based
# Method in brief: (§3)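 MCF-7 seeded at 1 × 10⁵ cells/mL on chamber slides, treated 16 h with vehicle (1% ethanol v/v), CA-4 (0.1 µM) or compounds (0.5 µM). Paraformaldehyde fixation (4%, 20 min), Triton X-100 permeabilisation, BSA block, anti-α-tubulin-FITC (DM1A) plus Alexa Fluor 488, DAPI mounting; confocal imaging with identical settings per experiment; three independent occasions.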
# HT-29 [7] = assay: Antiproliferative activity against human HT-29 cells assessed as inhibition of cell growth incubated for 72 hrs by SRB assay; assay type: functional
# Method in brief: (§4)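 HT-29 (DMEM Glutamax, 10% FBS) seeded at 1 × 10⁴ cells/well, treated after 24 h with vehicle (1% ethanol v/v) or serial dilutions (eight concentrations) for 72 h; viability measured by sulforhodamine B protocol. Percent viability relative to vehicle control, IC50 from dose–response curves; mean of three experiments in triplicate.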
# Tubulin (Homo sapiens) [8] = target: T1, Tubulin (Homo sapiens); assay: Induction of microtubule disruption in human MCF7 cells assessed as inhibition of microtubule formation at 0.5 uM incubated for 16 hrs by immunofluorescence based confocal microscopic analysis; assay type: cell-based; method in brief: as §3
# [9] = tested on: Panel NCI-60 (60 carcinoma cell lines); assay: Antiproliferative activity against human panel NCI-60 (60 carcinoma cell lines) incubated for 72 hrs by SRB assay; assay type: functional; settings: read-out: LC50 (the source's name)
# MCF7 [10] = assay: Antiproliferative activity against […] human MCF7 cells assessed as inhibition of cell growth incubated for 72 hrs by alamar blue assay; assay type: functional, cell-based; settings: MCF7, 72 h; method in brief: as §2
# Tubulin (Bos taurus) = Tubulin (Bos taurus) (UniProt Q6B856+Q862L2+Q862F3); assay: Inhibition of bovine tubulin polymerisation assessed as fold reduction in Vmax at 10 uM measured every 30 secs for 30 mins by spectrophotometric method relative to control; assay type: protein assay
# MCF7 [11] = assay: Induction of cell cycle arrest in human MCF7 cells assessed as accumulation of cells at G2/M phase at 0.5 uM incubated for 24 hrs by RNase/PI staining based flow cytometry analysis (reference value: 24%); assay type: functional
# [12] = Stability in phosphate buffer at pH 9 assessed as half life at 30 ug/ml measured for 24 hrs by analytical HPLC analysis; assay type: physicochemical; settings: dose 30 µg/ml
# MCF7 [13] = assay: Induction of cell cycle arrest in human MCF7 cells assessed as accumulation of cells at sub-G1 phase at 0.5 uM incubated for 72 hrs by RNase/PI staining based flow cytometry analysis (reference value: 4%); assay type: functional
# HT-29 [14] = assay: Induction of apoptosis in human HT-29 cells assessed as decrease in Mcl-1 protein expression at 0.1 to 1 uM incubated for 48 hrs by Western blot analysis; assay type: functional, cell-based; settings: dose 0.1-1 µM; method in brief: as §1
# HT-29 [15] = assay: Antiproliferative activity against combretastatin A-4 resistant human HT-29 cells assessed as inhibition of cell growth incubated for 72 hrs by SRB assay; assay type: functional, cell-based; settings: HT-29, 72 h; method in brief: as §4
# MCF7 [16] = assay: Antiproliferative activity against human MCF7 cells assessed as inhibition of cell growth incubated for 72 hrs by SRB assay; assay type: functional
# Tubulin (Homo sapiens) [17] = target: T1, Tubulin (Homo sapiens); assay: Induction of microtubule disruption in human MCF7 cells assessed as shrunken spindle shaped microtubule formation at 0.5 uM incubated for 16 hrs by immunofluorescence based confocal microscopic analysis; assay type: cell-based; method in brief: as §3
# [18] = Stability in phosphate buffer at pH 7.4 assessed as half life at 30 ug/ml measured for 24 hrs by analytical HPLC analysis; assay type: physicochemical; settings: dose 30 µg/ml
# HT-29 [19] = assay: Induction of apoptosis in human HT-29 cells assessed as increase in PARP cleavage at 0.1 uM incubated for 48 hrs by Western blot analysis; assay type: functional, cell-based; method in brief: as §1
# HT-29 [20] = assay: Induction of cell cycle arrest in human HT-29 cells assessed as accumulation of cells in G2/M phase at 1 uM incubated for 24 to 72 hrs by RNase/PI staining based flow cytometry analysis; assay type: functional; settings: time 24-72 hrs
# HT-29 [21] = assay: Induction of cell cycle arrest in human HT-29 cells assessed as accumulation of cells at G0/G1 phase at 1 uM incubated for 24 hrs in presence of 2,3-bis(amino((2aminophenyl)thio)methylene)succinonitrile by RAase A/PI staining based flow cytometry analysis (reference value: 57%); assay type: functional
# HT-29 [22] = assay: Induction of cell cycle arrest in human HT-29 cells assessed as accumulation of cells at G0/G1 phase at 1 uM incubated for 24 hrs by RAase A/PI staining based flow cytometry analysis (reference value: 57%); assay type: functional
# HT-29 [23] = assay: Induction of cell cycle arrest in human HT-29 cells assessed as accumulation of cells at G2/M phase at 1 uM incubated for 24 hrs in presence of 2,3-bis(amino((2-aminophenyl)thio)methylene)succinonitrile by RAase A/PI staining based flow cytometry analysis (reference value: 16%); assay type: functional
# Tubulin (Homo sapiens) [24] = target: T1, Tubulin (Homo sapiens); assay: Induction of microtubule disruption in human HT-29 cells assessed as effect on microtubule organization at 1 uM incubated for 16 hrs by immunofluorescence based confocal microscopic analysis; assay type: cell-based
# HT-29 [25] = assay: Induction of cell cycle arrest in human HT-29 cells assessed as accumulation of cells at G2/M phase at 1 uM incubated for 24 hrs by RAase A/PI staining based flow cytometry analysis (reference value: 16%); assay type: functional
# HT-29 [26] = assay: Induction of cell cycle arrest in human HT-29 cells assessed as accumulation of cells in sub-G1 phase at 1 uM incubated for 72 hrs by RNase/PI staining based flow cytometry analysis (reference value: 6%); assay type: functional
smiles,measurement,setting,value
COc1cc(N2C(=O)C(c3ccccc3)C2c2ccc(SC)cc2)cc(OC)c1OC (racemic),inhibition,[1],Active
same,half-life at 30 ug/ml,[2],600 min
same,Activity,HT-29 [3],Active
same,IC50,HL-60 [4],59 nM
same,GI50,HL-60 [5],23 nM
same,Activity,Tubulin (Homo sapiens) [6],Active
same,GI50,HT-29 [7],32 nM
same,Activity,Tubulin (Homo sapiens) [8],Active
same,CC50,[9],> 100 µM
same,IC50,MCF7 [10],65 nM
same,fold change (FC),Tubulin (Bos taurus),3.4
same,Activity,MCF7 [11],65%
same,half-life at 30 ug/ml,[12],480 min
same,Activity,MCF7 [13],11%
same,Activity,HT-29 [14],Active
same,IC50,HT-29 [15],56 nM
same,GI50,MCF7 [16],35 nM
same,Activity,Tubulin (Homo sapiens) [17],Active
same,half-life at 30 ug/ml,[18],900 min
same,Activity,HT-29 [19],Active
COc1ccc(C2C(c3ccccc3)C(=O)N2c2cc(OC)c(OC)c(OC)c2)cc1O (mixture of isomers),Activity,HT-29 [20],inactive
same,IC50,HL-60 [4],2 nM
same,Activity,HT-29 [21],26%
same,Activity,HT-29 [22],60%
same,Activity,HT-29 [23],58%
same,IC50,MCF7 [10],4 nM
same,Activity,Tubulin (Homo sapiens) [24],inactive
same,IC50,HT-29 [15],430 nM
same,Activity,HT-29 [25],16%
same,Activity,HT-29 [26],5%
